Series [1] addresses T1, Proteasome Macropain subunit MB1 (Homo sapiens, UniProt P28074).
T1 sequence (P28074 whole entry): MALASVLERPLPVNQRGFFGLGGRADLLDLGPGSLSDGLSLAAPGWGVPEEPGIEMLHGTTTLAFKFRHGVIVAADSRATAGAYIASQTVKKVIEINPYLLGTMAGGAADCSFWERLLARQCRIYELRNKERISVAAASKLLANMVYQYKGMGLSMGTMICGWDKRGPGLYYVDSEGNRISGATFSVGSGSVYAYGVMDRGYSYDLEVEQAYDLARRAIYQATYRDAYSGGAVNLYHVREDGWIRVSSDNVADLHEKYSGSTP
The experiment in a line: Inhibition of chymotrypsin-like activity of human 20S proteasome pretreated for 15 mins followed by Suc-Leu-Leu-Val-Tyr-AMC substrate addition by fluorescence assay. The procedure, abridged:
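Purified human proteasome (25 μg/mL) in 100 mM Tris-HCl pH 8.0 preincubated with compound 15 min, then Suc-Leu-Leu-Val-Tyr-AMC (50 μM) added; 50 μL reaction. AMC release followed as fluorescence increase at ex 355/em 460 nm. IC50 from sigmoidal variable-slope fit.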

In series [2] the test system is RPMI-8226. As to the kind of experiment: Cytotoxicity against human RPMI8226 cells measured after 72 hrs by MTS assay. Format: functional, cell-based. As to conditions: RPMI-8226, 72 h. The procedure, abridged: (§1)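 MM-1S seeded at 2 × 10⁴/well or RPMI 8226 at 0.5 × 10⁴/well, 100 μL, exposed to compound 72 h. MTS added (0.5 mg/mL final) for 2–4 h, absorbance read at 490 nm with 690 nm background subtraction. Inhibition = (A_control − A_sample)/A_control; IC50 from sigmoidal variable-slope nonlinear fit.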

In series [3] the test system is MM1.S. The experiment in a line: Cytotoxicity against human MM1S cells measured after 72 hrs by MTS assay. It counts as functional, cell-based. An outline of the steps: as §1
Series [4] in a line: Half-life in mouse plasma at 2 uM by LC-MS/MS analysis. It counts as ADME, cell-free. The procedure, abridged: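 Mouse plasma on sodium heparin. 10 mM DMSO stocks diluted to 0.02 mM in 0.05 M sodium phosphate with 0.5% BSA, then spiked into pre-warmed plasma to 2 µM final, duplicates (n=2), 37 °C water bath. Each time point quenched with acetonitrile; sonicated, shaken, centrifuged, supernatant diluted 1:1 in water, LC-MS/MS.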

For series [5], the target named is T2, Proteasome subunit beta type-5 (Mus musculus) (UniProt O55234).
T2 sequence (whole entry): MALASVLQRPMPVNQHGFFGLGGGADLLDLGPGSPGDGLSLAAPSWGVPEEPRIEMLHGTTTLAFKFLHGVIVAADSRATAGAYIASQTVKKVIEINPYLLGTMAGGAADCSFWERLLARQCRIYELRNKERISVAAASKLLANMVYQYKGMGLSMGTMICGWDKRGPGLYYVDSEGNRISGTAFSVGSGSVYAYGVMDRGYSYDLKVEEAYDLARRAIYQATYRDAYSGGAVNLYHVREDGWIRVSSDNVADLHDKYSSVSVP
As to the kind of experiment: Inhibition of chymotrypsin-like activity of 20S proteasome in mouse blood at 2.5 uM pretreated for 40 mins followed by Suc-Leu-Leu-Val-Tyr-AMC substrate addition by fluorescence assay relative to control. An outline of the steps:
(§2)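 Normal mouse whole blood incubated with compound (1:50 volume ratio) 40 min, then pelleted. Cells lysed in 5 mM EDTA pH 8.0 at 4 °C 60 min, lysate protein by Bradford. 100 μg protein assayed in 20 mM HEPES pH 8.0, 0.5 mM EDTA, 0.05% SDS, 1% DMSO with 50 μM […]; fluorescence ex 355/em 460 nm.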

The target in series [6] is T2, Proteasome subunit beta type-5 (Mus musculus). As to the kind of experiment: Inhibition of chymotrypsin-like activity of 20S proteasome in mouse blood at 0.5 uM pretreated for 40 mins followed by Suc-Leu-Leu-Val-Tyr-AMC substrate addition by fluorescence assay. The procedure, abridged: as §2
In series [7] the test system is Mus musculus. As to the kind of experiment: In vivo inhibition of chymotrypsin-like activity of 20S proteasome in blood cell of BALB/c mouse at 5 mg/kg, iv after 2 hrs using Suc-Leu-Leu-Val-Tyr-AMC substrate measured by fluorescence assay. Format: functional. An outline of the steps:
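BALB/c mice 6-8 weeks, 3 per group, single i.v. dose; positive control 5 mg/kg. Tail-vein blood taken at 1, 2 and 24 h into K2-EDTA tubes. Blood PBS-washed, cells lysed in 5 mM EDTA pH 8.0 for 60 min at 4 °C, clarified lysate assayed for chymotrypsin-like activity as in the in vitro assay.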

Structures are written as SMILES. Activity calls are given as the source filed them. The calls are words filed in the database; no cut-off is given here.

On to `CC(C)(C)CNC(=O)C[C@H](NC(=O)N1CCC(C(=O)Nc2ccon2)CC1)C(=O)N[C@@H](CCc1ccccc1)C(=O)NCc1ccccc1Cl`, for which the IC50 in series [1] was 7 nM.

With `CC(C)(C)CNC(=O)C[C@H](NC(=O)N1CCC(NC(=O)c2cnccn2)CC1)C(=O)N[C@@H](CCc1ccccc1)C(=O)NCc1ccc2c(c1)OCO2`, the IC50 in series [1] was 10 nM.

Regarding `CC(C)(C)CNC(=O)C[C@H](NC(=O)N1CCC(C(=O)Nc2ccccn2)CC1)C(=O)N[C@@H](CCc1ccccc1)C(=O)NCc1ccccc1Cl`, the IC50 was found to be 1 nM in series [1], 3.8 nM in series [2] and 4.3 nM in series [3].

Take `CC(C)(C)CNC(=O)C[C@H](NC(=O)N1CCC(C(=O)Nc2ccc(C(F)(F)F)cc2)CC1)C(=O)N[C@@H](CCc1ccccc1)C(=O)NCc1ccccc1Cl`: in series [1], the IC50 is 192 nM.

For `CC(C)(C)CNC(=O)C[C@H](NC(=O)c1ccc(F)cc1)C(=O)N[C@@H](CCc1ccccc1)C(=O)NCc1ccccc1Cl`, the half-life at 2 µM in series [4] came to 5.61 h.

For the compound `CC(C)(C)CNC(=O)C[C@H](NC(=O)N1CCC(C(=O)Nc2cccnc2)CC1)C(=O)N[C@@H](CCc1ccccc1)C(=O)NCc1ccccc1Cl`, the IC50 in series [1] is 0.7 nM; in series [2] it was 20.8 nM; in series [3] it was 20.7 nM. In addition, the inhibition in series [5] is greater than 70%.

With `COc1ccc(NC(=O)C2CCN(C(=O)N[C@@H](CC(=O)NCC(C)(C)C)C(=O)N[C@@H](CCc3ccccc3)C(=O)NCc3ccccc3Cl)CC2)cc1`, the IC50 in series [1] amounted to 25.7 nM.

With `CC(C)(C)CNC(=O)C[C@H](NC(=O)N1CCC(C(=O)Nc2cnccn2)CC1)C(=O)N[C@@H](CCc1ccccc1)C(=O)NCc1ccccc1Cl`, the results for the concentration for half-maximal inhibition (IC50) in series [1], in series [2] and in series [3] were 0.6 nM, 17.1 nM and 15.8 nM, respectively. The inhibition in series [5] was greater than 70%.

With `CC(C)(C)CNC(=O)C[C@H](NC(=O)N1CCC(C(=O)Nc2cnccn2)CC1)C(=O)N[C@@H](CCc1ccccc1)C(=O)NCc1ccc(F)cc1F`, the IC50 in series [1] is 6.6 nM.

In the case of `CC(C)(C)CNC(=O)C[C@H](NC(=O)N1CCC(NC(=O)c2cnccn2)CC1)C(=O)N[C@@H](CCc1ccccc1)C(=O)NCc1ccccc1Cl`, the IC50 in series [1] stood at 1.1 nM; in series [2], 20.3 nM; in series [3] it was 18.8 nM.

With `CC(C)(C)CNC(=O)C[C@H](NC(=O)C1CCN(C(=O)c2ccc(F)cc2)CC1)C(=O)N[C@@H](CCc1ccccc1)C(=O)NCc1ccccc1Cl`, the IC50 in series [1] was found to be 2.6 nM; in series [2], 22.7 nM; in series [3] it was 31.8 nM.

As to `CC(C)C[C@H](NC(=O)[C@H](CC(=O)NCC(C)(C)C)NC(=O)N1CCC(C(=O)Nc2cnccn2)CC1)C(=O)NCc1ccccc1Cl`, in series [1], the IC50 amounted to 11.6 nM.

Turning to `CC(C)(C)CNC(=O)C[C@H](NC(=O)N1CCC(NC(=O)c2cnccn2)CC1)C(=O)N[C@@H](Cc1ccccc1)C(=O)NCc1ccccc1Cl`, in series [1], the IC50 was 41 nM.

For the compound `CC(C)(C)CNC(=O)C[C@H](NC(=O)N1CCC(C(=O)Nc2nccs2)CC1)C(=O)N[C@@H](CCc1ccccc1)C(=O)NCc1ccccc1Cl`, the inhibition entry in series [6] and in series [5] was “Active” in each case. The IC50 is 0.9 nM in series [1], 10.2 nM in series [2] and 7.2 nM in series [3].

Regarding `CC(C)C[C@H](NC(=O)[C@H](CC(=O)NCC(C)(C)C)NC(=O)N1CCC(NC(=O)c2cnccn2)CC1)C(=O)NCc1ccccc1Cl`, the IC50 in series [1] came out at 21.8 nM.

Consider `C[C@H](NC(=O)[C@H](CC(=O)NCC(C)(C)C)NC(=O)N1CCC(C(=O)Nc2cnccn2)CC1)C(=O)NCc1ccccc1Cl`, for which the IC50 in series [1] is 19.7 nM.

As for `CC(C)(C)CNC(=O)C[C@H](NC(=O)N1CCN(C(=O)c2ccc(F)cc2)CC1)C(=O)N[C@@H](CCc1ccccc1)C(=O)NCc1ccccc1Cl`, the half-inhibitory concentration (IC50) in series [1] turned out to be 3.8 nM.

As to `CC(C)C[C@H](NC(=O)[C@H](CCc1ccccc1)NC(=O)CN1CCOCC1)C(=O)N[C@@H](Cc1ccccc1)C(=O)N[C@@H](CC(C)C)C(=O)[C@@]1(C)CO1` [CARFILZOMIB], the inhibition result in series [6], in series [7] and in series [5] was “Active” each time. This compound returned an IC50 in series [3] of 1.5 nM.

In the case of `CC(C)(C)CNC(=O)C[C@H](NC(=O)N1CCC(NC(=O)c2ccc(F)cc2)CC1)C(=O)N[C@@H](CCc1ccccc1)C(=O)NCc1ccccc1Cl`, the inhibition in vivo at 5 mg/kg in series [7] is greater than 50%. For the same compound, the figures for the IC50 in series [1], in series [2] and in series [3] were 1.2 nM, 8.4 nM and 6.3 nM, respectively. Besides, the inhibition in series [5] was greater than 70%. Besides, the half-life at 2 µM in series [4] came to 11.2 h.

With `CC(C)(C)CNC(=O)C[C@H](NC(=O)N1CCC(C(=O)Nc2cnccn2)CC1)C(=O)N[C@@H](Cc1ccccc1)C(=O)NCc1ccccc1Cl`, in series [1], the IC50 came out at 18 nM.

In the case of `CC(C)(C)CNC(=O)C[C@H](NC(=O)N1CCC(C(=O)Nc2ccc(F)cc2)CC1)C(=O)N[C@@H](CCc1ccccc1)C(=O)NCc1ccccc1Cl`, the inhibition entry in series [6] and in series [5] was “Active” each time. The IC50 stood at 1.5 nM in series [1], 13.9 nM in series [2] and 12.5 nM in series [3].

With `CC(C)(C)CNC(=O)C[C@H](NC(=O)C1CCN(C(=O)c2cnccn2)CC1)C(=O)N[C@@H](CCc1ccccc1)C(=O)NCc1ccccc1Cl`, the values for the IC50 in series [1], in series [2] and in series [3] were 2.4 nM, 15.9 nM and 11.8 nM, respectively.

With `CC(C)(C)CNC(=O)C[C@H](NC(=O)N1CCC(C(=O)Nc2cnccn2)CC1)C(=O)N[C@@H](CCc1ccccc1)C(=O)NCc1ccc2c(c1)OCO2`, the IC50 in series [1] was 2.9 nM.

With `CC(C)(C)CNC(=O)C[C@H](NC(=O)N1CCC(C(=O)NCc2nccs2)CC1)C(=O)N[C@@H](CCc1ccccc1)C(=O)NCc1ccccc1Cl`, the inhibition entry in series [6] and in series [5] was “Active” throughout. Moreover, the IC50 was 1 nM in series [1], 20.7 nM in series [2] and 22.5 nM in series [3].

`CC(C)(C)CNC(=O)C[C@H](NC(=O)N1CCC(NC(=O)c2cnccn2)CC1)C(=O)N[C@@H](CCc1ccccc1)C(=O)NCc1ccc(F)cc1F`: the IC50 in series [1] worked out at 10.8 nM.

Turning to `C[C@H](NC(=O)[C@H](CC(=O)NCC(C)(C)C)NC(=O)N1CCC(NC(=O)c2cnccn2)CC1)C(=O)NCc1ccccc1Cl`, in series [1], the IC50 came out at 13.3 nM.
